Source: PubChem BioAssay (The Scripps Research Institute Molecular Screening Center)
Shown is part of a subset that was picked to be rich in hits.
RORA inh: inhibitors of orphan receptor RORA, primary screen, cell-based, luminescence | inhibition, % at 10 µM | Nuclear receptor ROR-alpha (Homo sapiens), P35398 | 65,000 compounds, 0.43% hits | AID 561, 2006 | CHO-K1 Gal4-RORA LBD luciferase reporter;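 active means inhibition above the mean of all tested compounds plus 3 SD, cut at about 52% in these data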
Target sequence (P35398 whole entry, looked up, the tested form may be a part): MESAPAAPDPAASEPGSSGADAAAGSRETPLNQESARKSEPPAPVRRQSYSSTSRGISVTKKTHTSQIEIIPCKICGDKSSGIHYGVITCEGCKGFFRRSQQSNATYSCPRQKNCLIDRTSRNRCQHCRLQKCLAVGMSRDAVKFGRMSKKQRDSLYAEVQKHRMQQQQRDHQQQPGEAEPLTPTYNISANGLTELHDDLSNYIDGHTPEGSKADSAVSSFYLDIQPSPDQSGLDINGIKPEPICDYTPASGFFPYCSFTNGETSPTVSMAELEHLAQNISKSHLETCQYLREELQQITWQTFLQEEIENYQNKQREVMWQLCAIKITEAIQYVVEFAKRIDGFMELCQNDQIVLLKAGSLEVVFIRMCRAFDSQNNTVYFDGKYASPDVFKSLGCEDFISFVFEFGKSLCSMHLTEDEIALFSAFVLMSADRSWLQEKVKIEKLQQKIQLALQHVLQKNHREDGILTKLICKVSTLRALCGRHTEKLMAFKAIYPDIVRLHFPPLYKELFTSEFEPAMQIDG
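Test system: CHO-K1 cells with Gal4-hRORA LBD fusion and pG5-luc reporter / Compound: single concentration per compound, 10 µM final / Schedule: 20 h compound treatment, 37 °C / Signal: luminescence from basal luciferase reporter expression / Read-out: % inhibition / Control set: mock-transfected cells as 100%, +RORA DMSO cells as 0% / Replicates: tested once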
Numbers stand for hits.

CSCCC(NC(=O)c1ccco1)C(=O)O (stereo unspecified) was read as RORA inh inactive.
For CCOc1cc(N2CCOCC2)c(OCC)cc1NS(=O)(=O)c1ccc(Cl)s1 the results were RORA inh inactive.
Screening Cc1ccc(S(=O)(=O)c2nc(-c3cccs3)oc2SCC(N)=O)cc1 returned RORA inh inactive.
Screening O=C(NCC1CCCO1)c1cccc(-n2cnnn2)c1 (stereo unspecified) returned RORA inh inactive.
For O=C(c1cc2ccccc2o1)c1nc2c(n1O)CCCCC2 the results were RORA inh inactive.
For CN(C)c1ccc(NC(=S)c2ccccn2)cc1 the results were RORA inh 84.
CC(=O)N1CCc2cc(C(=O)CN3CCN(C(=O)c4ccco4)CC3)ccc21 was read as RORA inh inactive.
For CCOC(=O)c1c(NC(=O)CSc2nnnn2C)sc(CC)c1C the results were RORA inh inactive.
For COC(=O)C1=C(CN2CCCc3ccccc32)NC(=O)NC1c1ccc(F)cc1 (stereo unspecified) the results were RORA inh 78.
`CCN1CCN(Cc2ccc(NC(=O)Nc3ccccc3OC)cc2)CC1` gave RORA inh inactive.
For CNc1sc(C(=O)c2cccs2)c(N)c1-c1nc2ccccc2s1 the results were RORA inh inactive.
Screening O=C(Nc1nnc(C(F)(F)F)s1)c1cccnc1 returned RORA inh inactive.
`CCc1ccc(OCc2nc(-c3ccccn3)no2)c(Br)c1` gave RORA inh inactive.
For CC(=O)N1CCCc2cc(S(=O)(=O)NCc3ccc(C)cc3)ccc21 the results were RORA inh inactive.
For CCCCNC(=O)c1cc(-c2ccc(OC)cc2)on1 the results were RORA inh inactive.
O=C(CN(Cc1ccco1)S(=O)(=O)c1cccs1)Nc1ccccc1C(F)(F)F was read as RORA inh inactive.
`CC(=O)OCCN(CCOC(C)=O)c1c(C)[nH]c(=O)[nH]c1=O` gave RORA inh inactive.
For CCOC(=O)c1[nH]c(C)c(C(=O)c2cc(F)ccc2F)c1C the results were RORA inh inactive.
Screening COCC(C)NC(=O)CCS(=O)(=O)c1nc(-c2ccc(OC)cc2)cc(C(F)(F)F)n1 (stereo unspecified) returned RORA inh inactive.
CNC(=O)CCc1nc(-c2ccc(C(C)(C)C)cc2)no1 was read as RORA inh 89.
For CCOc1ccccc1N(CC(=O)NC1CCCC1)C(=O)CCC(=O)Nc1cc(C)on1 the results were RORA inh inactive.
`O=S(=O)(NCC(c1cccnc1)N1CCN(Cc2ccccc2)CC1)c1ccccc1` (stereo unspecified) gave RORA inh inactive.
For O=C(NCc1ccco1)c1cnn2c(C(F)(F)F)cc(-c3cccs3)nc12 the results were RORA inh inactive.
COc1cccc(-c2cc(C(F)(F)F)nc(NCc3ccco3)n2)c1 was read as RORA inh inactive.
CN(CC(=O)Nc1nccs1)S(=O)(=O)c1ccc(F)cc1 was read as RORA inh inactive.
For CSc1cccc(NS(=O)(=O)c2cccc3nsnc23)c1 the results were RORA inh inactive.
Screening O=C(Nc1ccc(N2CCOCC2)c(Cl)c1)c1ncn[nH]1 returned RORA inh inactive.
Screening COC(=O)/C=C/S(=O)(=O)c1ccc(NC(C)=O)cc1 returned RORA inh inactive.
For COCCCN(C(C)=O)c1nc(-c2ccc(OC)cc2)cs1 the results were RORA inh inactive.
For O=C(Nc1ccc(Cc2ccncc2)cc1)c1ccco1 the results were RORA inh inactive.
For COc1ccc(-c2cc3nc4n(c(=O)c3s2)CCOC4)cc1 the results were RORA inh 60.
O=C(Nc1cccc(Br)c1)c1cc2ccccc2o1 was read as RORA inh inactive.
For CCOC(=O)c1c(N)sc(C(=O)Nc2ccc3c(c2)OCO3)c1C the results were RORA inh 54.
For O=C1CCn2nc(-c3ccc(Cl)cc3)cc2N1 the results were RORA inh inactive.
For COc1cccc(-n2c(SC)nnc2-c2cnccn2)c1 the results were RORA inh inactive.
Screening CCOC(=O)N1CCN(C(=O)c2cc(-c3ccc(OCC)cc3)nc3ccccc23)CC1 returned RORA inh inactive.
`c1ccc(CN2CCN(c3ncnc4c3[nH]c3ccccc34)CC2)cc1` gave RORA inh 67.
Screening CCOC(=O)Cc1cc(=O)n2[nH]c(C)c(-c3ccccc3)c2n1 returned RORA inh inactive.
For CCn1cc(C(=O)Nc2cc3c(cc2NC(C)=O)OCCO3)c(=O)c2ccc(C)nc21 the results were RORA inh inactive.
`C/C(O)=c1/ccc2cccc3nc(C)nc1c23` gave RORA inh inactive.
Screening CCCCc1nc2n[nH]c(N)c2c2c1CCCC2 returned RORA inh inactive.
For Cc1cccc(NC(=O)CSc2nnc(-c3cc(C)n(-c4ccccc4)c3C)o2)c1C the results were RORA inh 63.
For Cc1cc2c(cc(C(=O)OCC(=O)NCc3cccs3)n2C(C)C)o1 the results were RORA inh inactive.
For COc1nc(N(C#N)CC(N)=O)nc(N2CCCC2)n1 the results were RORA inh inactive.
For CC(=O)NCCn1c(SCC(=O)NCC2CCCO2)nc2ccccc2c1=O (stereo unspecified) the results were RORA inh inactive.
CNc1nc2c(c(=O)[nH]c(=O)n2C)n1CCOC was read as RORA inh inactive.
`CCOC(=O)N1CCC(NC(=O)C2CCCN(Cc3nc(-c4cccc(Cl)c4)oc3C)C2)CC1` (stereo unspecified) gave RORA inh 63.
`COc1cccc(NC(=O)Cc2nnc(SCC(=O)c3ccccc3)n2C)c1` gave RORA inh inactive.
Screening COc1ccc(-c2nc(CSCC(=O)N3CCc4ccccc43)c(C)o2)cc1OC returned RORA inh inactive.
For O=C(NCCc1ccc(Cl)cc1)C1CCC(=O)N1C1CCCC1 (stereo unspecified) the results were RORA inh inactive.
For Cc1cc(C(=O)Nc2cccc(C(=O)O)c2)oc1C the results were RORA inh 74.2.
`Cc1cc(C)c(NC(=O)Cn2c(=O)n(Cc3ccco3)c(=O)c3ccccc32)c(C)c1` gave RORA inh inactive.
For Cn1c(N)c(C(=O)COC(=O)c2cccs2)c(=O)n(C)c1=O the results were RORA inh inactive.
COc1ccc(S(=O)(=O)CCC(=O)NC2CCCCC2)cc1 was read as RORA inh inactive.
Screening Cc1nc2nc(COc3ccccc3)[nH]n2c(=O)c1Cl returned RORA inh inactive.
`COc1ccccc1C(=O)Nc1c2c(nn1-c1cccc(C)c1C)CS(=O)(=O)C2` gave RORA inh inactive.
For Cc1cc(C(=O)CN2C(=O)c3ccccc3S2(=O)=O)c(C)n1CC1CCCO1 (stereo unspecified) the results were RORA inh 61.7.
For Cc1ccc(-c2nc3nc4ccccc4nc3n2Cc2ccco2)cc1 the results were RORA inh 68.
For Cc1ccc(C)c(-n2c(Cc3cc(=O)[nH]c(=O)[nH]3)nnc2SCC(=O)NCC2CCCO2)c1 (stereo unspecified) the results were RORA inh inactive.
`COc1ccc2nc(NC(=O)c3cccc(OCc4c(C)noc4C)c3)sc2c1` gave RORA inh inactive.
For Cc1cc(C(=O)CSc2nnc(-c3ccccc3)n2-c2ccccc2)c(C)n1-c1ncn[nH]1 the results were RORA inh inactive.
Screening Cn1c(-c2ccc3c(c2)OCO3)cnc1NC(=O)CCC(=O)NCCc1ccccc1 returned RORA inh inactive.
For C=CCn1c(CCNC(=O)C(C)(C)C)nc2ccccc21 the results were RORA inh inactive.
